# Experimental data from ChEMBL document CHEMBL4837245, “Discovery of VU6028418: A Highly Selective and Orally Bioavailable M4 Muscarinic Acetylcholine Receptor Antagonist” (ACS Med Chem Lett, 2021).
# Legend:
# [1] = target: T1, Muscarinic acetylcholine receptor M2 (Homo sapiens, UniProt P08172); experiment: Antagonist activity at human muscarinic M2 receptor expressed in CHO cells co-expressing Gqi5 assessed as inhibition of acetylcholine-induced calcium mobilization; format: functional, cell-based
# T1 sequence (P08172 whole entry): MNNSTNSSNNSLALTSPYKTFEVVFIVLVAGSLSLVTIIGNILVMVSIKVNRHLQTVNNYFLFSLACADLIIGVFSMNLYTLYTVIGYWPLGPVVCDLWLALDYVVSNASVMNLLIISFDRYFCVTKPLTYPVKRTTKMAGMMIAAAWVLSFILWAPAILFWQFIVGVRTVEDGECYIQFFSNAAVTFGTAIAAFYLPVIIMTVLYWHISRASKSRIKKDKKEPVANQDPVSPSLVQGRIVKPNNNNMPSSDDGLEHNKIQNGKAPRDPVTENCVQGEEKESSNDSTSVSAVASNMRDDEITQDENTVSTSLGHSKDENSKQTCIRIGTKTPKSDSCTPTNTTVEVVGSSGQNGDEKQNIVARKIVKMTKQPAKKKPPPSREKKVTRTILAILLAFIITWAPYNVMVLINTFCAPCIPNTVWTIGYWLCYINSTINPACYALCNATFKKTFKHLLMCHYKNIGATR
# Procedure, shortened: (§1)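 CHO cells stably transfected with the given human mAChR subtype. Compound added before an EC80 concentration of acetylcholine; antagonism read as calcium mobilization. One independent determination in triplicate.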
# [2] = target: CYP2D6 (Homo sapiens, UniProt P10635); experiment: Inhibition of CYP2D6 in human liver microsomes using dextromethorphan as substrate preincubated for 15 mins followed by NADPH addition and measured after 8 mins by LC-MS/MS analysis; format: ADME; conditions: human, liver microsomes, probe dextromethorphan; time 23 min; read-out: INH
# Procedure, shortened: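 Cocktail CYP450 inhibition assay run in human liver microsomes.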
# [3] = tested on: P-gp (human); experiment: Efflux ratio of apparent permeability basolateral to apical over apical to basolateral side at human P-gp in MDCK-MDR1 cells; format: ADME, cell-based, Canis lupus familiaris; conditions: dog
# Procedure, shortened: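 MDCK cell monolayers overexpressing MDR1 (P-gp). Efflux ratio taken as Papp(B-to-A)/Papp(A-to-B).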
# [4] = Kinetic solubility of compound at pH 6.8; format: physicochemical; conditions: buffer, read-out: Kinetic_solubility
# Procedure, shortened: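 Kinetic solubility measured at pH 6.8.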
# [5] = Clearance in Beagle dog plasma at 1.0 mg/kg, iv measured upto 24 hrs by LC-MS/MS analysis; format: ADME, organism-based, Canis lupus familiaris
# Procedure, shortened: (§2)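 Single iv and oral (suspension) dosing; iv/po doses 1/10 mg/kg in SD rat, 1/3 mg/kg in CD-1 mouse and beagle dog. Plasma PK parameters are means from two to three animals per species.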
# [6] = Volume of distribution at steady state in Sprague-Dawley rat at 1.0 mg/kg, iv measured upto 24 hrs by LC-MS/MS analysis; format: ADME, organism-based; conditions: in vivo, read-out: Vdss
# Procedure, shortened: (§3)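 Pharmacokinetics in Sprague-Dawley rat, CD-1 mouse and beagle dog. Intravenous dose was 1 mg/kg in each species. Oral doses were given as a suspension: 10 mg/kg in rat, 3 mg/kg in mouse and dog. Each parameter is the mean of two to three animals.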
# [7] = Volume of distribution at steady state in Beagle dog at 1.0 mg/kg, iv measured upto 24 hrs by LC-MS/MS analysis; format: ADME, organism-based, Canis lupus familiaris; conditions: in vivo, read-out: Vdss; procedure, shortened: as §3
# [8] = Cmax in Beagle dog at 3 mg/kg, po measured upto 24 hrs by LC-MS/MS analysis; format: ADME, organism-based, Canis lupus familiaris; set-up: route oral, dose 3 mg/kg, time <=24; conditions: in vivo; procedure, shortened: as §2
# [9] = Tmax in CD-1 mouse at 3 mg/kg, po measured upto 24 hrs by LC-MS/MS analysis; format: ADME, organism-based; conditions: in vivo; procedure, shortened: as §3
# [10] = Oral bioavailability in Sprague-Dawley rat at 10 mg/kg measured upto 24 hrs by LC-MS/MS analysis; format: ADME, organism-based; conditions: in vivo; procedure, shortened: as §2
# [11] = Ratio of free drug concentration in CSF to plasma of Sprague-Dawley rat at 1 mg/kg, iv; format: ADME, organism-based
# [12] = tested on: Rattus norvegicus; experiment: Reversal of haloperidol-induced catalepsy in rat at 1.0 mg/kg, po relative to control; format: functional
# Procedure, shortened: (§4)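 Rat haloperidol-induced catalepsy model with oral test dosing at 0.3, 1 and 3 mg/kg alongside vehicle-treated controls. Read-out is latency to withdraw, also expressed as % reversal of catalepsy. Groups compared by ANOVA.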
# [13] = tested on: Rattus norvegicus; experiment: Reversal of haloperidol-induced catalepsy in rat at 3 mg/kg, po relative to control; format: functional; procedure, shortened: as §4
# [14] = tested on: Rattus norvegicus; experiment: Reversal of haloperidol-induced catalepsy in po dosed rat; format: functional, organism-based; procedure, shortened: as §4
# [15] = Ratio of drug concentration in brain to plasma of rat at 1 mg/kg, po after 1 hr; format: ADME, organism-based
# Procedure, shortened: (§5)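 At the end of the catalepsy study, 1 h after a 1 mg/kg oral dose in rats, total brain/plasma (Kp) and unbound brain/plasma (Kp,uu) ratios were determined.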
# [16] = Ratio of free drug concentration in brain to plasma of rat at 1 mg/kg, po after 1 hr; format: ADME, organism-based; procedure, shortened: as §5
# [17] = target: Muscarinic acetylcholine receptor M3 (Homo sapiens, UniProt P20309); experiment: Antagonist activity at human muscarinic M3 receptor expressed in CHO cells co-expressing Gqi5 assessed as inhibition of acetylcholine-induced calcium mobilization; format: functional; procedure, shortened: as §1
# [18] = target: CYP2B6 (Homo sapiens, UniProt P20813); experiment: Induction of CYP2B6 in human hepatocytes relative to control; format: ADME, cell-based, Hepatocyte
# [19] = target: CYP3A4 (Homo sapiens, UniProt P08684); experiment: Induction of CYP3A4 in human hepatocytes relative to control; format: ADME, cell-based, Hepatocyte
# [20] = tested on: Rattus norvegicus; experiment: Effect on haloperidol-induced catalepsy in rat assessed as reduction in mean latency to withdraw at 1 mg/kg, po (reference value: 43.4 +/- 4.3 sec); format: functional; procedure, shortened: as §4
# [21] = target: T2, Sigma non-opioid intracellular receptor 1 (Homo sapiens, UniProt Q99720); experiment: Inhibition of human sigma1 receptor at 10 uM relative to control
# [22] = target: hERG (Homo sapiens, UniProt Q12809); experiment: Inhibition of human ERG at 10 uM relative to control
# [23] = target: T2, Sigma non-opioid intracellular receptor 1; experiment: Inhibition of human sigma1 receptor by radioligand binding assay
# [24] = target: Voltage-gated inwardly rectifying potassium channel KCNH2 (Homo sapiens, UniProt Q12809); experiment: Inhibition of human ERG tail current by electrophysiological assay relative to control
# Procedure, shortened: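 HEK cells, whole-cell electrophysiology. hERG tail current recorded at −40 mV after a depolarizing step to +30 mV; n = 3.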
# T2 sequence (Q99720 whole entry): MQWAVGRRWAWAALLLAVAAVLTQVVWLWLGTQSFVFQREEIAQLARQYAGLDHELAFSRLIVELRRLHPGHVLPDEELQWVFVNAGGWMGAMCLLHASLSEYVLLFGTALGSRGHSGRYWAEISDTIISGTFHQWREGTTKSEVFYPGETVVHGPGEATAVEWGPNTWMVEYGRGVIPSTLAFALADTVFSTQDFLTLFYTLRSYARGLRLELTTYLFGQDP
# Chain of CYP2D6 (P10635 whole entry): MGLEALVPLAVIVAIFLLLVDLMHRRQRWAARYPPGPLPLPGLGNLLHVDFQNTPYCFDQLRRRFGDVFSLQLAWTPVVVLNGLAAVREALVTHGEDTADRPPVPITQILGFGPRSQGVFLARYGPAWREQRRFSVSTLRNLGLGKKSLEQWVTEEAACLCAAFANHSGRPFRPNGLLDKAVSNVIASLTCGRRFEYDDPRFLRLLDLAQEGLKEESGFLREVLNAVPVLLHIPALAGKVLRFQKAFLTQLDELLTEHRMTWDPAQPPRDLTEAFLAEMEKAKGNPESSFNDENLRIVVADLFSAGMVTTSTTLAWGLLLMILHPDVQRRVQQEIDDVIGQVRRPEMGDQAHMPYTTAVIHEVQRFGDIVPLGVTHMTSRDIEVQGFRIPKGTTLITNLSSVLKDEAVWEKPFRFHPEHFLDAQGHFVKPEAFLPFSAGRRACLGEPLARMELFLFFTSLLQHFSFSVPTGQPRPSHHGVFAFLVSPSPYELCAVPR
# Chain of Muscarinic acetylcholine receptor M3 (P20309 whole entry): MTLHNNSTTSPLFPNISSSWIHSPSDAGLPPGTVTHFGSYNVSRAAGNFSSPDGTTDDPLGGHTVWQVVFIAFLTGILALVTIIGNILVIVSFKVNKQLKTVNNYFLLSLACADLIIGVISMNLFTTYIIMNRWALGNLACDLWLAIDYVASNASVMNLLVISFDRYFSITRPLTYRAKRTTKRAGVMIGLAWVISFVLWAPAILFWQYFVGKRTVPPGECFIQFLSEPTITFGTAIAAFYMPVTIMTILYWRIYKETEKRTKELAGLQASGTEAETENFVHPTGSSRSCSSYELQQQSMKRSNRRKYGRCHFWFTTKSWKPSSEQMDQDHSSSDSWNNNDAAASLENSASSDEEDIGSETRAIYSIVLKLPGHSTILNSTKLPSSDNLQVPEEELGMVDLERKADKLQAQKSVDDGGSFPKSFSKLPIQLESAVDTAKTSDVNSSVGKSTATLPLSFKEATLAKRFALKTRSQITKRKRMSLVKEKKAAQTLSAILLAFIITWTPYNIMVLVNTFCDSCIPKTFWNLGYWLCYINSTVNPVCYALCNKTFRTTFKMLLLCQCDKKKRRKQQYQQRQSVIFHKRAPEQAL
# Chain of CYP3A4 (P08684 whole entry): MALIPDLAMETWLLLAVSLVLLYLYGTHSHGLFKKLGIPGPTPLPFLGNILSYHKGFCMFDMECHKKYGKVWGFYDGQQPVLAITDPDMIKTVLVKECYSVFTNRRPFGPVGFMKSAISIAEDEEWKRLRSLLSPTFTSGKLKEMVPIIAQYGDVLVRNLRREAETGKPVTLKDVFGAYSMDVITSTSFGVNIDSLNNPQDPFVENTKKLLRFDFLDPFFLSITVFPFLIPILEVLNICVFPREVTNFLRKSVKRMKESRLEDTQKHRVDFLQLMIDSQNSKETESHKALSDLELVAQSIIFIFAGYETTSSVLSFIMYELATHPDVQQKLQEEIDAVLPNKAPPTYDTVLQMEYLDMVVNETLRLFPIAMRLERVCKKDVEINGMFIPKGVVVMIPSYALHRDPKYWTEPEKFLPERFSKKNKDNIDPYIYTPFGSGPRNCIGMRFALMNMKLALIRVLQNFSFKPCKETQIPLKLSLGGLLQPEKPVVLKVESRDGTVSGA
# Chain of CYP2B6 (P20813 whole entry): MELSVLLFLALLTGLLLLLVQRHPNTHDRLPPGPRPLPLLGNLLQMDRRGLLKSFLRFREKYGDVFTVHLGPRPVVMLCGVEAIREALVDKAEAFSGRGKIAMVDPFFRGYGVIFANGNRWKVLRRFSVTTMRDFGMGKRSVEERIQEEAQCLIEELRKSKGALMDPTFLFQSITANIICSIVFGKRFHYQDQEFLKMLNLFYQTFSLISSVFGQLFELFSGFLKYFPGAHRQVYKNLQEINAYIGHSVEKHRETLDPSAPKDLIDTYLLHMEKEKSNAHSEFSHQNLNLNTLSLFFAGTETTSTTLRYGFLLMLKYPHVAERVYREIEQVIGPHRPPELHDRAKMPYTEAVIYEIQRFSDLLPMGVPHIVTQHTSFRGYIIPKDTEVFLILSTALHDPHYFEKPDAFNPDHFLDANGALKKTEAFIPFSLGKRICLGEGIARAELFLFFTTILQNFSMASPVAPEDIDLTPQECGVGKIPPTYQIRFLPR
# Chain of hERG (Q12809 whole entry): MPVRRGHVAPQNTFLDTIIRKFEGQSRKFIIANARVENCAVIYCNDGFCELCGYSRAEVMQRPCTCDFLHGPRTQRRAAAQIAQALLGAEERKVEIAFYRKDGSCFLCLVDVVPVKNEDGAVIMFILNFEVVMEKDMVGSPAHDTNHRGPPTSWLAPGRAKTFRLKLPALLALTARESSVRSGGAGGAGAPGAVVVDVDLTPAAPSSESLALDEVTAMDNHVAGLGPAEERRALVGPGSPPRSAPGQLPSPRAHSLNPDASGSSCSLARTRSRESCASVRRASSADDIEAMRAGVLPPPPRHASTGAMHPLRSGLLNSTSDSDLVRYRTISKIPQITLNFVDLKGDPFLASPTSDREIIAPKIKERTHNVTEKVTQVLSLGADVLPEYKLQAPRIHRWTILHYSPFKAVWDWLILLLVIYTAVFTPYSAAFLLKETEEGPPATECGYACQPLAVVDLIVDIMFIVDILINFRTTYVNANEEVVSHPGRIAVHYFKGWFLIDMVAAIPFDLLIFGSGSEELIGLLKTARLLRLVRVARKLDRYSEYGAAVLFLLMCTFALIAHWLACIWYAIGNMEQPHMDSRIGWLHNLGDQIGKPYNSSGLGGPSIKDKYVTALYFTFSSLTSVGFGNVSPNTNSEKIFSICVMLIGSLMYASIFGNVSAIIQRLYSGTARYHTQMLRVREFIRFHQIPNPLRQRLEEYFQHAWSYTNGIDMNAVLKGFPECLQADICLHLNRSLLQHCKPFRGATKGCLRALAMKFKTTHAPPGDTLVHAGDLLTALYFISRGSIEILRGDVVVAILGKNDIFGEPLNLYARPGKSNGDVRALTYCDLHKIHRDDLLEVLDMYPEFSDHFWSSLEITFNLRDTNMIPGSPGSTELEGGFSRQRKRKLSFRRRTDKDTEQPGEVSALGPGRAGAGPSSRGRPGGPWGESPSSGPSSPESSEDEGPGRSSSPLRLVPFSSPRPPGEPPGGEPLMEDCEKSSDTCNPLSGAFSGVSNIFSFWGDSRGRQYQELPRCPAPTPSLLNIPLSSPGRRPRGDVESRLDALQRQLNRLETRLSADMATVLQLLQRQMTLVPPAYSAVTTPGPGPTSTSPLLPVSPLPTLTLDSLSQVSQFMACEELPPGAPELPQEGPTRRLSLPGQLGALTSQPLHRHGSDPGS
# Chain of Voltage-gated inwardly rectifying potassium channel KCNH2 (Q12809 whole entry): as above
compound,measurement,setting,value
Fc1cc(F)c(F)c(-c2ccc(N[C@H]3C[C@@H]4CN(CC5CCOCC5)C[C@@H]4C3)nn2)c1,IC50,[1],3.5 µM
same,IC50 at 8 min,[2],> 30 µM
same,efflux ratio,[3],8.9
same,solubility kinetic,[4],85.1 µM
same,clearance,[5],43 mL/min/kg
same,Vd,[6],6.7 L/kg
same,Vd,[7],8.5 L/kg
same,Cmax,[8],70 ng/mL
same,Tmax,[9],6.67 h
same,bioavailability,[10],≥ 100%
same,Kp uu,[11],0.24
same,Activity,[12],50.9%
same,Activity,[13],65.2%
same,Activity,[14],Dose-Dependent Effect
same,Kp at 1 h,[15],3.4
same,Kp uu at 1 h,[16],0.32
same,IC50,[17],> 10 µM
same,Emax,[18],2.1%
same,Emax,[19],2.1%
same,Activity,[20],21.3 s
same,inhibition,[21],101%
same,inhibition at 10 µM,[22],61%
same,Ki,[23],0.0169 µM
same,inhibition (INH),[24],94%
